Assay results from PubChem BioAssay AID504383 (The Scripps Research Institute Molecular Screening Center, 2011).
Several values for one entry are separate records, joined by “and”; a condition that tells them apart may be missing. Equal entries are not always repeated. About 1,200 (48%) of roughly 2,500 compounds were called active.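 Rule for the calls: active = mean activation above the low control average plus 3 SD, as set in the primary screen (cut at about 12% in these data); inactive = the rest.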 So high a share suggests a set chosen from earlier hits. Some of the results follow. The source holds several records for some structures; these can differ, active in one and inactive in another.

molecular target: Troponin I, cardiac muscle (Homo sapiens) + Troponin T, cardiac muscle (Homo sapiens) + Troponin C, slow skeletal and cardiac muscles (Homo sapiens) (UniProt P19429+P45379+P63316); assay: cardiac RTF calcium sensitivity activators, confirmation, biochemical, IANBD-TnC fluorescence, triplicate (AID 504383); details: IANBD-labeled cardiac RTF, Ca2+ sensitivity fluorescence; at 7.2 µM; stronger effect = higher value; scaled from EC20 to saturating calcium; tested at EC20 calcium, 0.472 mM;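 note: 0% = DMSO at 0.472 mM calcium and 100% = DMSO at 2.9 mM calcium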
In short: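 System: Labelled thin filament complex | Technique: Filament fluorescence intensity | Benchmarks: Low control EC20 calcium, high control EC100 calcium | Timing: 15 min at 25 °C | Compound dosing: One dose, 7.2 µM nominal | Probe or stimulus: Ca2+ 0.472 mM, EC20 level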

| SMILES | activation |
| --- | --- |
| Cc1nc2ccc(Cl)cc2nc(C)/c1=N\O | 6.95% (inactive) |
| O=C(c1ccccc1)N1CCCCC1 | 8.78% (inactive) |
| O=C1/C(=C/c2c[nH]c3ccccc23)CCC/C1=C\c1c[nH]c2ccccc12 | 7.19% (inactive) |
| Cc1ccc(-n2nc(C)c(=O)c(-c3ccccc3)c2NC(=O)c2cccs2)cc1 | 11.8% (active) |
| CC1CCCCN1C(=O)Cn1nnc(-c2cccnc2)n1 (stereo not drawn) | 5.92% (inactive) |
| COc1ccc(-n2nnnc2SCC(=O)c2cc3ccccc3o2)cc1 | 40.8% (active) |
| CN1CCN(c2nc3c(c(=O)n(C)c(=O)n3C)n2Cc2ccccc2F)CC1 | 5.62% (inactive) |
| CN(C)c1ccc(/C=C/C(=O)c2cccc(Br)c2)cc1 | 9.43% (inactive) |
| CCCCOc1[nH]c2nc(-c3ccco3)n(Cc3ccco3)c(=N)c2c1C#N | 7.26% (inactive) |
| COc1ccc(C(=O)Nc2cc(C(C)=O)c(/C=C/N(C)C)oc2=O)cc1 | 30.3% (active) |
| COc1cc([C@@H]2[C@H]3CN(C)CC=C3C(C#N)=C(N)C2(C#N)C#N)cc2c1OCO2 | 4.84% (inactive) |
| O=C(O)CSc1ncnc2scc(-c3ccc(Br)cc3)c12 | 11.7% (active) |
| C=CCOc1ccc(CNc2ccc3[nH]c(=O)[nH]c3c2)cc1OCC | 25% (active) |
| O=C(CSc1ccc(Cl)cc1)Nc1nnc(-c2cccc([N+](=O)[O-])c2)s1 | -1.31% (inactive) |
| N#C/C(=C\c1ccc(N2CCOCC2)o1)C(=O)N1CCOCC1 | 6.09% (inactive) |
| CCCN1CC=C2C(C#N)=C(N)C(C#N)(C#N)C(c3cccc(OC)c3OC)C2C1 (stereo not drawn) | 0.08% (inactive) |
| O=C(COC(=O)/C=C/c1ccccc1[N+](=O)[O-])NNC(=O)c1ccc(F)cc1 | 9.23% (inactive) |
| CCC/C(C#Cc1ccc(N(C)C)cc1)=C1/c2ccccc2C(=O)N1c1ccccc1 | 94.7% (active) |
| Cc1cc(/C=C2\SC(=S)N(Cc3ccco3)C2=O)c(C)n1-c1cccnc1 | 48.4% (active) |
| O=C(c1ccc(Cl)cc1)n1cnc2ccccc21 | 7.26% (inactive) |
| C(=Cc1c[nH]c2ccccc12)c1nccc2ccccc12 | 16.3% (active) |

| SMILES | activation |
| --- | --- |
| COc1ccc(-c2csc(N3CCN(c4cc5c(cc4Cl)nc(-c4ccncc4)n5CCOCCO)CC3)n2)cc1 | 2.85% (inactive) |
| O=C(Nc1nc2c(s1)CN(Cc1ccccc1)CC2)c1cccc(S(=O)(=O)N2CCc3ccccc32)c1 | 5.41% (inactive) |
| CC(=O)Nc1cccc(C(=O)/C=C/c2ccc(N(C)C)cc2)c1 | 15.4% (active) |
| CC1CC(C)(C)NC(=S)N1CCCC(=O)Nc1ccccc1F (stereo not drawn) | -0.32% (inactive) |
| Clc1ccccc1/C=N/NC1=Nc2cccc3cccc1c23 | 5.59% (inactive) |
| COc1ccc(Nc2cccc3ccccc23)cc1 | 199% (active) |
| COc1cccc(/C=C/C(=C2\C(=O)N(c3ccccc3)N=C2C)c2ccc(Br)cc2)c1OC | 4.48% (inactive) |
| COc1cc2c(cc1NC(=O)COC(=O)/C=C/c1ccc([N+](=O)[O-])cc1)oc1ccccc12 | 4480% (active) |
| Cc1cc(NS(C)(=O)=O)c(=O)n(Cc2cccc(F)c2)c1 | 0.31% (inactive) |
| Cc1csc(NS(=O)(=O)c2cccc([N+](=O)[O-])c2)n1 | 10.9% (inactive) |
| CCCCCCCC(=O)Nc1ccc(S(=O)(=O)Nc2nccs2)cc1 | 39.1% (active) |
| O=C1c2cccc3c([N+](=O)[O-])ccc(c23)C(=O)N1Cc1cccnc1 | 3.03% (inactive) |
| CN1CC=C2C(C#N)=C(N)C(C#N)(C#N)[C@H](c3ccoc3)[C@H]2C1 | 62.5% (active) |
| CN1CC[C@@H]2C(=O)N3CCc4ccc(Br)cc4[C@@H]3C[C@@H]21 | 10.5% (inactive) |
| Cn1c(=O)c(NCCc2ccccc2)c2c3c(cccc31)C(=O)c1ccccc1-2 | 2.98% (inactive) |
| CN1CCC2(CC1)C1CN(C)CC=C1C(C#N)=C(N)C2(C#N)C#N (stereo not drawn) | 1.95% (inactive) and 33.7% (active) |
| COc1ccccc1NCC(=O)NC(=O)NC1CCCCC1 | 13.1% (active) |
| O=C1CC(c2ccccc2)=NN1c1ccc([N+](=O)[O-])cc1 | 10.7% (inactive) |
| c1ccc(-c2nc(-c3ccco3)n3ccccc23)cc1 | 1.15% (inactive) |
| O=C(N/N=C/c1cc([N+](=O)[O-])ccc1N1CCNCC1)c1ccc([N+](=O)[O-])cc1 | 19% (active) |
| N/C(COc1cc(Cl)cc(Cl)c1)=N\O | 153% (active) |

| SMILES | activation |
| --- | --- |
| CN1c2ccccc2C(O)=C(C(=S)Nc2ccc(F)c(Cl)c2)S1(=O)=O | 54.4% (active) |
| CN1CCc2c(sc3c2C(=O)NC(c2ccccn2)N3)C1 (stereo not drawn) | 1.45% (inactive) |
| c1ccc2[nH]c3cc4ncnc4cc3nc2c1 | 27.5% (active) |
| CCOC(=O)c1ccc(NC(=O)c2cc3c(C)nn(-c4ccccc4Cl)c3s2)s1 | 16.9% (active) |
| COc1ccc(COc2cc(-c3cccc(OC)c3)nc3ccc(NC(=O)c4ccc(C)cc4)cc23)cc1 | 1.71% (inactive) |
| CCCCC1OC2(C)OC(=N)C1(C#N)C(C#N)(C#N)C2c1ccccc1 (stereo not drawn) | 8.3% (inactive) |
| Nc1nc(SCc2cccc(Br)c2)n[nH]1 | 9.18% (inactive) |
| COc1ccc(C2=NS(=O)(=O)N(C)C(C(=O)NC3CCCC3)=C2)cc1 | -1.79% (inactive) |
| O=C(NCc1ccco1)C1CCC(N2C(=O)C3C4CCC(C4)C3C2=O)CC1 (stereo not drawn) | 6.57% (inactive) |
| COc1ccccc1N=Cc1c(C)c(C#N)c2[nH]c3ccccc3n2c1=O | 1.91% (inactive) |
| O=C1c2ccccc2C(Nc2cccnc2)N1Cc1ccccc1Cl (stereo not drawn) | 54.5% (active) |
| COc1cccc(/C=N/c2nc3ccccc3[nH]2)c1O | 6.09% (inactive) |
| CCOC(=O)c1[nH]c2ccc(OCC)cc2c1CCCN1C(=O)c2ccccc2C1=O | 156% (active) |
| CC1(C)CC2(CCCN(C(=S)Nc3ccccc3)C2)CCO1 (stereo not drawn) | 17.2% (active) |
| Cc1cc(C)nc(SCCCNCc2ccc(Br)cc2)n1 | 9.74% (inactive) |
| CN(C)CCN(C)Cc1c2ccccc2c(CN(C)CCN(C)C)c2ccccc12 | 27.7% (active) |
| Cc1cc(NC(=O)/C(C#N)=C/c2ccc(-c3ccc(SC(F)F)cc3)o2)n(-c2ccccc2)n1 | 659% (active) |
| CC(C)CN(C(=O)CCCc1nc2ccccc2c(=O)[nH]1)c1c(N)n(Cc2ccccc2)c(=O)[nH]c1=O | 8.94% (inactive) |
| Cc1cccc(N=Nc2c(O)[nH]c3ccc(F)cc23)c1 | 7.58% (inactive) |
| CCN(CC)c1nc2ccccc2nc1C(C#N)C(=O)NCCc1ccccc1 (stereo not drawn) | 532% (active) |
| C=CCN(C(=O)CNS(=O)(=O)c1ccccc1)C(C(=O)NCCOC)c1ccncc1 (stereo not drawn) | 16.9% (active) |
